Assay outcomes: PubChem, Johns Hopkins Ion Channel Center
The list is not random: actives were taken first. Their share in the collection is about 3.5%.
RGS4 act: RGS4 potentiators or activators, primary screen, cell-based, HEK293 M3R inducible RGS4, calcium flux; carbachol calcium flux Fluo4; active compounds read low; B-score at 10 µM; hit rate 0.92% among 310,000; AID 463111, 2010;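 active means B-score of the integrated calcium signal more than 4 SD below the library mean, with starting fluorescence not abnormally high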;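 further: negative B-score means reduced calcium response which marks RGS4 activation or potentiation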
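Reagent: ECmax carbachol challenge; Test system: M3R-expressing HEK293 line, RGS4 induced by doxycycline; Schedule: overnight RGS4 induction, 30 min dye load 37 °C, 20 min compound RT; Detection: calcium dye Fluo4 fluorescence; Read-out: Agonist-evoked peak-minus-minimum fluorescence over baseline, integrated ratio, B score.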
MrgX1 ag: agonists of human MrgX1 receptor, primary screen, HEK293 cells, Fluo-4 calcium flux; Mas-related G-protein coupled receptor member X1 (Homo sapiens), Q96LB2; Fluo-4 calcium fluorescence, agonist mode; active compounds read high; B-score at 10 µM; hit rate 0.44% among 310,000; AID 588627, 2011;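 active means calcium response B-score plate-corrected fluorescence ratio at least 3 library SD, with starting fluorescence B-score inside 5 SD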
Target sequence (Q96LB2 whole entry, looked up): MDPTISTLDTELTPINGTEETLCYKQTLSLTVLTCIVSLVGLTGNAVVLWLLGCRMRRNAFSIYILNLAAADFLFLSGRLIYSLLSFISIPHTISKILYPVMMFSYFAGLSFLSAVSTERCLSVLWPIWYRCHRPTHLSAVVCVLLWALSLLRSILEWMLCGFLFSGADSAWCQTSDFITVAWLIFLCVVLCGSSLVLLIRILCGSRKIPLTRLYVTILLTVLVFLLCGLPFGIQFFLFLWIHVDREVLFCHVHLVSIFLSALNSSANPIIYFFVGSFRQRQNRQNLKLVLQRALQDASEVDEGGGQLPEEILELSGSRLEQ
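Test system: HEK293 cells stably expressing human MrgX1 receptor; amount: 15,000 cells per well; doses: compound delivered in addition one of three; times: overnight plating before 1 h dye loading; detection: Fluo-4 NW calcium-flux fluorescence, kinetic read; read-out basis: B-scored fluorescence response ratio; controls: positive and negative controls per plate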
RGS4 inh: RGS4 inhibitors, primary screen, cell-based, HEK293 M3R inducible RGS4, calcium flux. B-score at 10 µM. hit rate 0.45% among 310,000. AID 463165, 2010. Fluo-4 calcium flux; active compounds read high; triggered by carbachol at its EC20;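 active means B-score, a plate-corrected calcium signal, over three deviations above library mean, with baseline fluorescence within five deviations of library mean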;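 further: RGS4 expression induced by doxycycline in cells with stable M3 receptor; B-score is computed from the integrated fluorescence ratio over baseline after carbachol; higher B-score means a larger calcium signal and so more RGS4 inhibition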
Target sequence (P49798 whole entry, looked up): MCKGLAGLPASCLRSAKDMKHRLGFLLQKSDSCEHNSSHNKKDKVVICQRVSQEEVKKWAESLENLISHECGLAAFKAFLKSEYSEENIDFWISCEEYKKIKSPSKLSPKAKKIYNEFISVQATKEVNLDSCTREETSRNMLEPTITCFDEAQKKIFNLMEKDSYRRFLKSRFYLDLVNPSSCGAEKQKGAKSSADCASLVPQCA
MrgX1 allo act: positive allosteric modulators of MrgX1, primary screen, HEK293 cells, Fluo-4 calcium flux. Mas-related G-protein coupled receptor member X1 (Homo sapiens), Q96LB2. FDSS; active compounds read high. B-score at 10 µM. hit rate 0.63% among 310,000. AID 588675, 2011;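 active means plate-corrected calcium response at least 3 library SD above typical, normal starting fluorescence, not activating the receptor alone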;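 further: compound read alongside a low EC10 to EC30 dose of BAM8-22 agonist; peak minus trough fluorescence over baseline measured at the second addition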
MrgX1 antagonist: antagonists of human MrgX1 receptor, primary screen, HEK293 cells, Fluo-4 calcium flux | BAM8-22 antagonism; active compounds read low | B-score at 10 µM | hit rate 1.3% among 310,000;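 active means calcium-response B-score plate-corrected more than 3 library SD below zero, starting fluorescence within 5 deviations, no agonist response on first addition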;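 further: peak minus trough fluorescence over baseline after final BAM8-22 challenge near maximal dose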
RGS4 act valid: reduced carbachol calcium response, RGS4-induced M3R cells, confirmation, RGS4 activator project, cell-based, HEK293 M3R/RGS4 inducible, calcium flux, duplicate; shares compounds with RGS4 act; carbachol calcium flux Fluo4; inhibition, % at 10 µM; hit rate 89% among 1,100; AID 602282, 2012;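 active means inhibition above 3 SD of the buffer control wells, cut at about 41% in these data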;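 further: signal is the integrated peak-minus-minimum Fluo4 fluorescence over baseline ratio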
RGS4 act ctr: counter-screen for RGS4 activators: effect in non-induced cells; HEK293 M3R non-induced RGS4, Fluo4 calcium flux; after carbachol challenge at its EC90; shares compounds with RGS4 act; hit rate 82% among 1,100; inhibition, % at 10 µM;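 active means inhibition exceeding 3 SD of buffer-only control wells, cut at about 26% in these data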;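 further: percent drop in integrated peak-minus-baseline over baseline Fluo4 ratio after carbachol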
Of the large screens only hits and unclear results are named; the others gave an inactive call (follow-up assays come after a bar, where shown).

Cc1c2ccccc2nc2ccccc12	none
COc1ccc(N(C)S(=O)(=O)c2c(C)[nH]c(=O)[nH]c2=O)cc1	RGS4 act -8.06 | RGS4 act valid inactive | RGS4 act ctr inactive
CC(=O)NN1C(=O)/C(=C\c2ccc(Cl)cc2)SC1=S	RGS4 act -12 | RGS4 act valid inactive | RGS4 act ctr inactive
COc1ccc(-c2cc(C(=O)N(C)Cc3ccc(F)cc3)c3ccccc3n2)cc1OC	none
Cc1ccc(N2CN(Cc3cccnc3)CNC2=S)c(C)c1	none
COc1ccc(CCNC(=O)C(=O)NCC2CCCN2S(=O)(=O)c2cc(C)ccc2C)cc1 (configuration not stated)	RGS4 act -9.52 | RGS4 act valid 74.5 | RGS4 act ctr 26.3
CCOC(=O)C1CCCN(C(=O)c2cc3c(C)nc4ccccc4c3o2)C1 (configuration not stated)	RGS4 act -9.2 | RGS4 act valid 82 | RGS4 act ctr 61
CN(C)CCNC(C(=O)Nc1cc(Cl)cc(Cl)c1)c1ccccc1 (configuration not stated)	RGS4 act -9.7 | RGS4 act valid 91 | RGS4 act ctr 49
Cc1ccccc1NCCC(=O)Nc1ccc(Cl)cc1	none
CCN(CC)S(=O)(=O)c1cccc(NC(=O)C2CC(=O)N(c3ccc4c(c3)OCCO4)C2)c1 (configuration not stated)	none
CC1=CC(C)(C)N(C(=O)CNC2CCCCC2)c2cc(C)ccc21	RGS4 act -8.52 | RGS4 act valid 94.0 | RGS4 act ctr 97.3
COC(=O)C1CCN(c2nc3ccccc3nc2C(C#N)C(=O)OCC(C)C)CC1 (configuration not stated)	RGS4 act -7.9 | RGS4 act valid 91 | RGS4 act ctr 75
CN(Cc1ccccc1)S(=O)(=O)c1ccc(NS(=O)(=O)Cc2ccccc2)cc1	RGS4 act -8.84 | RGS4 act valid 85.0 | RGS4 act ctr 57.3
Cc1ccc2c(c1)[nH]c1c(N3CCN(Cc4ccccc4)CC3)ncnc12	none
O=C(NCc1ccccn1)NC1CCCCC1	none
O=S(=O)(c1cccc2nsnc12)N1CCNCC1	none
O=[N+]([O-])c1ccc2nc(/C=C/c3ccc(Cl)cc3)[nH]c2c1	none
O=C(COc1ccc(Cl)cc1)NCc1nnc(SCC(=O)Nc2ccccc2F)o1	none
CN(CC(=O)Nc1cccc(F)c1)CC(=O)Nc1cccc(S(=O)(=O)N2CCCCCC2)c1	RGS4 act -7.7 | RGS4 act valid 62 | RGS4 act ctr 33
COc1ccc(O[C@H]2C=C[C@@H](c3ccccc3)O[C@@H]2COC(=O)CC/C(C)=N/O[C@@H](C)c2cc(-c3c(C)cc(C)cc3C)no2)cc1	none (no result: MrgX1 ag, MrgX1 allo act, MrgX1 antagonist)
CCOC(=O)C1CCCN(C(=O)c2cc(-c3ccc(C)cc3)nc3ccccc23)C1 (configuration not stated)	RGS4 act -9.07 | RGS4 act valid 48.5 | RGS4 act ctr inactive
COc1ccc2nc(C)cc(SCC(=O)N/N=C/c3ccc(O)c(O)c3)c2c1	RGS4 act -13 | RGS4 act valid inactive | RGS4 act ctr inactive
O=C(Nc1cccc(F)c1)C1CCCN(S(=O)(=O)c2ccccc2)C1 (configuration not stated)	none
O=C(N/N=C/c1ccc(OC2CSC2)cc1)c1ccccc1	none
CN(C)CC/C=C1/c2ccccc2Sc2ccc(Cl)cc21	RGS4 act -9.5 | RGS4 act valid 94 | RGS4 act ctr 96
COc1ccc(OC)c(/C=N/NC(=O)CCN2CCN(C(c3ccccc3)c3ccccc3)CC2)c1	RGS4 act -10.8 | RGS4 act valid 92.5 | RGS4 act ctr 93.8
Cc1nnc(C)n1/N=C/c1ccc(-c2ccccc2Cl)o1	none
CN(C(=O)c1ccccc1OC1CCN(S(C)(=O)=O)CC1)C1CCOC1 (configuration not stated)	none
O=C(O)c1ccccc1-c1ccccc1C(=O)NCc1ccccc1Cl	none
N#Cc1ccccc1OCCCN1CCC(Cc2ccccc2)CC1	RGS4 act -8.72 | RGS4 act valid 82.0 | RGS4 act ctr 38.8
COc1cc2c(cc1NC(=S)Nc1cccc3ccccc13)oc1ccccc12	none
COc1ccc(C(=O)NCc2ccc3c(c2)OCO3)c(OC)c1	none
CCCCN(Cc1ccccc1)S(=O)(=O)c1cc(Br)cc2c1N(C(C)=O)C(C)C2 (configuration not stated)	none
C=CCn1c(SCc2ccccc2Cl)nnc1-c1sc2nc(C)cc(C)c2c1N	none
CCc1ccc(NC(=O)c2sc3nc(C)nc(N4CCN(c5ccccn5)CC4)c3c2C)cc1	RGS4 act -8.48 | RGS4 act valid 63.5 | RGS4 act ctr 83.8
CCN(CC)CCOC(=O)C1(c2ccccc2)CCCC1	RGS4 act -9.12 | RGS4 act valid 94.0 | RGS4 act ctr 92.8
Cc1ccc(C)c(S(=O)(=O)N2CCCC2CNC(=O)C(=O)NCCc2ccccc2)c1 (configuration not stated)	RGS4 act -10 | RGS4 act valid 79.5 | RGS4 act ctr 30.8
CCN(CC)CCNC(=O)c1ccc2c(=O)n(C3CCCC3)c(=S)[nH]c2c1	RGS4 act -8.4 | RGS4 act valid 92.0 | RGS4 act ctr 73.3
CC(C)N1CCc2c(sc(NC(=S)NC(=O)c3ccccc3)c2C#N)C1	none
CCc1ccc(NC(=O)CCc2nc3cccnc3n2Cc2ccc(OC)cc2)cc1	RGS4 act -8 | RGS4 act valid inactive | RGS4 act ctr inactive
O=C(c1ccco1)[C@@H]1[C@@H]2C(=O)N(c3ccccc3)C(=O)[C@@H]2C2c3ccccc3C=CN21 (some centres not stated)	none
N#Cc1c(-c2ccccc2)nc2n(c1=O)CCS2	none
CCC(=O)C1CCCN(C(=O)c2ccc3nc(-c4cccc(OC)c4)oc3c2)C1 (configuration not stated)	none
CCCN(CC(=O)Nc1ccccc1C)C(=O)C1CCN(c2ncnc3sc(C)c(C)c23)CC1	RGS4 act -8.7 | RGS4 act valid 64 | RGS4 act ctr 27
CC1=C(c2ccccc2)SC2=NCCN21	RGS4 act -9.67 | RGS4 act valid 75.0 | RGS4 act ctr 31.3
Cc1cc(C)nc(N(C#N)Cc2cccc(Cl)c2)n1	none
Nc1ccc(-c2nc3ccccc3[nH]2)cc1	none
O=C(COc1ccccc1)Nc1ccccc1N1CCCCC1	none
CCOC(=O)N1CCN(C(=O)c2ccc3c(=O)n(Cc4ccc(Cl)cc4)c(=S)[nH]c3c2)CC1	none
